Compound activity from PubChem.
The full list was thinned out, with hits kept by preference.
T cruzi repl = T. cruzi replication inhibition; 300,000 compounds, 1.4% hits; inhibition, % (concentration not given with the values); T. cruzi beta-gal in NIH3T3, luminescence, 90 h;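 active = mean inhibition across valid replicates above about 55%, limit read from the data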;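 also: signal also drops with host cell toxicity which is not excluded here; higher percent means less beta-gal luminescence so fewer parasites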
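Test system: β-gal T. cruzi (Tulahuen C4) inside NIH/3T3 cells / Quantity: 5,000 cells/well / Measured by: luminescence from GalScreen with 0.05% NP40, read after 60 min / Medium: DMEM plus 2% FBS / Measure: parasite load inhibition, % / Reagent: Tulahuen C4 trypomastigotes, 5000/well / Schedule: co-culture of at least 90 h after 3 h attachment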
Hep lipid drop = modulators of hepatic lipid droplet formation. AML12 mouse hepatocytes, oleate lipid droplets, BODIPY imaging. inhibition, % at 6.5 µM. 240,000 compounds, 0.4% hits;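 active = lipid droplet intensity inhibited by at least 50%, with more than 500 cells counted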
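Material: mouse AML12 hepatocyte cell line, fixed after treatment; Timing: compound with oleate, overnight; Technique: high-content imaging of BODIPY-stained droplets and DAPI nuclei; Probe or stimulus: oleate, 100 µM final; Dosing: compound at 6.5 µM only.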
MPTP block = blocks calcium-induced mitochondrial swelling | inhibition, % at 10 µM | AID 602449 | 360,000 compounds, 1.4% hits | isolated mouse mitochondria, Ca2+ swelling absorbance, 30 min;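 active = inhibition of 50% or more, scaled per plate between neutral and stimulator controls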
DTT redox prof = compounds producing H2O2 with reducing agent – biochemical, NIH compound library profiling, artefact control for MLSCN library redox annotation, primary screen; DTT-dependent redox cycling H2O2, phenol red/HRP absorbance; 100% = 100 µM peroxide control, 0% = buffer; activation, % at 10 µM; 200,000 compounds, 0.03% hits; AID 878;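 active = activation of at least 50% relative to the plate's high and low controls in the primary single-dose screen; inactive = activation below 50%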;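 also: compound incubated with DTT at 0.8 mM final as the reducing agent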
L major viab = reduces viability of Leishmania major promastigotes; inhibition, % at 10 µM; AID 1063; resazurin fluorescence viability; 200,000 compounds, 9% hits; in the data active = inhibition above about 50%;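 also: promastigotes grown with compound for 44 hours at 28 °C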
Hits are given with their value; i = inactive; nt = not tested or not shown.

SMILES	T cruzi repl	Hep lipid drop	MPTP block	DTT redox prof	L major viab
CCCNC(=O)C1(C)CCN(C(=O)c2c(Cl)cccc2Cl)C1 (stereo unspecified)	nt	nt	i	nt	nt
Cc1ccc(/C=N/N2CCN(Cc3ccc(Cl)cc3)CC2)o1	i	i	i	i	52
CCNc1nc(SC(C)C(=O)Nc2ccccc2)nc(N2CCOCC2)n1 (stereo unspecified)	i	i	i	i	i
Cn1c(=O)c(=O)n(C)c2cc(S(=O)(=O)NCc3ccc(Cl)cc3)ccc21	i	i	i	i	100
CC(C)(CN1CCCC1)NS(=O)(=O)c1ccc(Cl)cc1	i	i	i	nt	nt
CC(=O)Nc1cccc(-c2ccnc3c2CC(C)(C(=O)NCC2CC2)O3)c1 (stereo unspecified)	nt	nt	i	nt	nt
NC(=S)N=Nc1c(O)n(Cc2ccc(F)cc2)c2ccccc12	i	i	i	i	i
CCOc1cc(/C=C2/SC(=S)N(C)C2=O)ccc1Oc1ccc([N+](=O)[O-])cc1[N+](=O)[O-]	i	i	nt	i	63.0
CCOc1cc(S(=O)(=O)N2CCC(Cc3ccccc3)CC2)c(OCC)cc1-n1cnnn1	67	i	i	i	i
CNC(=O)C1CCN(S(=O)(=O)c2c(C)noc2/C=C/c2ccc(C)cc2)CC1	i	i	i	nt	nt
COc1ccc(-n2c(N)c(C(=O)NCc3ccco3)c3nc4ccccc4nc32)cc1	i	nt	i	i	i
CN(C)CCNc1ccc(-c2nn(C)c(=O)c3ccccc23)cc1[N+](=O)[O-]	72	i	i	i	90
FC(F)Sc1ccc(N=C2NN=C(c3ccc4c(c3)OCCO4)CS2)cc1	69.2	nt	i	i	55.1
CC1CN(CCCOc2ccc([N+](=O)[O-])cc2)CC(C)O1 (stereo unspecified)	i	i	i	i	91
O=C(N/N=C/c1ccncc1)c1nn(Cc2ccccc2)c(=O)c2ccccc12	i	i	i	i	i
C=C(C)CNC(=S)N/N=C/C1=CCC2CC1C2(C)C (stereo unspecified)	i	i	i	i	100
O=C(C(Cc1ccccc1)NS(=O)(=O)c1cccc2cccnc12)N1CCc2ccccc21 (stereo unspecified)	i	nt	i	i	94
O=C(Nc1ccc(Cl)cc1)C1C2C=CC3(O2)C1C(=O)N(CCN1CCCCC1)C3C(=O)NC1CCCCC1 (stereo unspecified)	i	i	i	nt	nt
C=CCC(C)(NCc1ccccc1)c1ccc(C)cc1 (stereo unspecified)	i	i	i	i	69
Cc1ccc(N2C(=O)C(F)(F)C2c2ccccc2)cc1 (stereo unspecified)	i	i	i	i	i
N=c1n(CC(=O)c2ccc([N+](=O)[O-])cc2)c2ccccc2n1Cc1ccccc1	i	i	i	i	99
O=C(NC1CCCCC1)C(c1ccc2ncccc2c1)N(Cc1ccc2c(c1)OCO2)C(=O)c1cccs1 (stereo unspecified)	i	nt	i	i	88
COc1ccc(C2=C(c3ccccc3)OC(OC)c3cc(F)ccc32)cn1 (stereo unspecified)	nt	nt	i	nt	nt
CC(=O)Cn1c(N2CCC(Cc3ccccc3)CC2)nc2c1c(=O)[nH]c(=O)n2C	i	nt	i	i	i
Cc1nn(CCCC(=O)Nc2sc3c(c2C#N)CCC3)c(C)c1[N+](=O)[O-]	i	nt	i	i	i
SMILES	T cruzi repl	Hep lipid drop	MPTP block	DTT redox prof	L major viab
CCOc1ccc2nc(SCC(=O)N(CCOC)c3c(N)n(Cc4ccccc4)c(=O)[nH]c3=O)[nH]c2c1	i	nt	i	nt	nt
Cc1ccc(CNc2ncc(-c3ccccc3)n2C)o1	i	i	i	i	i
Oc1ccc(-c2nc(-c3ccc(F)cc3)c(-c3ccncc3)[nH]2)cc1	nt	nt	i	nt	nt
CCCN1CCC(NC(=S)Nc2ccc(C(=O)OCC)cc2)CC1	i	i	i	i	i
CCC(CC)NC(=O)/C=C/c1ccccc1Cl	i	i	i	i	i
N#CC1=C(N)N(c2ccc(Oc3ccccc3)cc2)C(=O)C1	i	i	i	i	91
COCCCNC(=O)/C(C#N)=C/c1cccc(NC(=O)c2ccccc2Cl)c1	i	i	i	i	75
COC(=O)C(C)Oc1ccc(-c2nccc(-c3ccccn3)n2)cc1 (stereo unspecified)	i	i	i	nt	nt
Cc1ccc(C)c(S(=O)(=O)N2CCN(C(=O)c3ccnn3C)CC2)c1	i	i	i	nt	nt
CN1CCC(N(C)S(=O)(=O)c2ccc(C(C)(C)C)cc2)CC1	65	i	i	nt	nt
CSCCC(NS(=O)(=O)c1ccc(Cl)cc1)C(=O)OCc1c(Cl)cccc1Cl (stereo unspecified)	i	i	i	i	99
O=C(COc1cccc2ccccc12)NNC(=O)CSCCO	i	i	i	i	57
COc1ccc(C2(O)CC3CCC(C2)N3c2cc(C)nc(-c3ccccc3)n2)cc1 (stereo unspecified)	i	nt	i	i	63
COC(=O)C1=CN(C(C)C)C=C(C(=O)OC)C1c1cccc(OC)c1	i	nt	i	i	i
CCCC(=O)Nc1nc(C)c(-c2csc(Nc3ccccc3OC)n2)s1	i	nt	i	i	59
N#Cc1cccc(C=C(C(=O)c2ccccc2)c2ccccc2)c1	nt	nt	i	nt	nt
O=C1/C(=C\c2cccnc2)SC(=S)N1C1CCS(=O)(=O)C1 (stereo unspecified)	i	nt	i	i	73
O=C(NCc1nnnn1-c1ccc(F)cc1)c1ccc([N+](=O)[O-])o1	i	nt	i	nt	nt
CCN(C(=O)CN1CCN(S(=O)(=O)c2ccccc2C(F)(F)F)CC1)c1c(N)n(Cc2ccccc2)c(=O)[nH]c1=O	i	i	i	i	i
CCOC(=O)C1CCCN(Cc2ccc(OC)c(OCc3ccccc3)c2)C1 (stereo unspecified)	i	i	i	nt	nt
CN1CCN(c2ccc(Cl)cc2NS(=O)(=O)c2ccccc2Cl)CC1	i	nt	i	i	100
COc1ccccc1/C=C/CN1CCN(Cc2ccc(F)cc2)C(CCO)C1 (stereo unspecified)	i	i	i	i	82.5
OCCC1CN(C/C(Cl)=C/c2ccccc2)CCN1C1CCCC1 (stereo unspecified)	i	i	i	i	89
COc1ccccc1NC(=O)Cc1nnc(SCC(=O)Nc2ccccc2F)n1C	i	i	i	i	i
CC(C)CCN1CCN(Cc2cccc(C(F)(F)F)c2)CC1CCO (stereo unspecified)	i	i	i	i	92
SMILES	T cruzi repl	Hep lipid drop	MPTP block	DTT redox prof	L major viab
Cc1cc2cc(C(c3nnnn3Cc3ccccc3)N3CCc4ccccc43)c(=O)[nH]c2cc1C (stereo unspecified)	i	i	i	i	99
COc1ccc(Br)cc1/C=C/C(=O)c1ccc(NC(C)=O)cc1	nt	i	i	i	100
C=CCn1c(SCc2csc(-c3ccc(C)cc3)n2)nnc1-c1ccccc1OC	i	i	i	i	99.6
COc1cccc(CN2CCCC(C(=O)c3ccc4c(c3)OCO4)C2)c1OC (stereo unspecified)	i	i	i	i	90
Cc1cc(C)cc(NCc2cc3c(cc2[N+](=O)[O-])OCO3)c1	i	nt	i	i	i
Cc1ccc(CNC(=O)N2CCN(C)CC2)cc1	i	i	i	i	i
CN1CCN(c2ccc([N+](=O)[O-])c(-n3nc(-c4ccccc4)c4ccccc4c3=O)c2)CC1	i	nt	i	i	99
